According to publication PMC12583737 (Nature Communications, 2025):

Key:
[1] = test system: V5-tagged FBXO22; assay: Cellular thermal stability shift assay; type: binding; conditions: lysates of HCC515 expressing V5-tagged FBXO22
How it was run: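 It got 10 µM neddylation inhibitor for 10 min, then compound or DMSO for 30 min at room temperature. Aliquots were heated 3 min across 38–71 °C in 3-degree steps and cleared at 20,000 g. Soluble V5-FBXO22 was read by anti-V5 immunoblot.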

[2] = test system: SMARCA2-nanoLuc and FBXO22-HaloTag; assay: SMARCA2/FBXO22 NanoBRET ternary complex assay in FBXO22 knockout HCC515 cells; type: cell-based; conditions: FBXO22 knockout HCC515, overnight, 10 µM MLN4924
How it was run: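 FBXO22-knockout HCC515 cells were transiently co-transfected with SMARCA2-NanoLuc and FBXO22-HaloTag at a 1:20 ratio (FuGENE HD). They were replated next day at 25,000 per well with or without HaloTag 618 ligand and left overnight. Cells were pretreated 1 h with 10 µM MLN4924, which was kept throughout, then dosed with test compound or a control PROTAC for 24 h. Emissions at 460/618 nm were read 10 min after substrate. Ratio ×1000 gave mBU, with the no-ligand value subtracted. Mean ± sd, n = 2–6.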

Compound	thermal stability of FBXO22 [1]	BRET signal (ternary complex SMARCA2/FBXO22) [2]
Nc1nnc(-c2ccccc2O)cc1N1CC2CCC(C1)N2c1ccnc(F)c1 [Compound 7]	not observed	–
Cc1ncsc1-c1ccc([C@H](C)NC(=O)[C@@H]2C[C@@H](O)CN2C(=O)[C@@H](c2cc(N3CCC(CN4CCC(OC5CC(Oc6cc(N7C8CCC7CN(c7cc(-c9ccccc9O)nnc7N)C8)ccn6)C5)CC4)CC3)no2)C(C)C)cc1 (some centres unmarked) [Compound A947]	–	not observed
